The structures appear in SMILES notation. Active and inactive are the calls of the source. The calls are words filed in the database; no cut-off is given here.

The target of assay [1] is Signal transducer and activator of transcription 3 (Homo sapiens) (UniProt P40763). As to the kind of experiment: Inhibition of IL-6-stimulated STAT3 activation in human THP1 cells at 100 uM incubated for 30 mins prior to IL-6 stimulation measured after 15 mins by EMSA relative to control. It counts as cell-based. The settings on record: THP-1. The gist of the method:
(§1)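 THP-1 cells (1.5 × 10⁶/mL; RPMI 1640, 10% FBS, 37 °C, 5% CO₂) pretreated 30 min with compound, then IL-6 20 ng/mL for 15 min. Nuclear extracts, made with protease inhibitors, were assayed for STAT3 DNA-binding by EMSA in Hepes pH 7.9 buffer with poly(dI-dC). Gel bands quantified by densitometry; % inhibition versus IL-6 alone, mean ± SD.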

In assay [2] the test system is THP-1. Kind of assay: Inhibition of TNFalpha and LPS-induced NFkappaB activation in human THP1 cells at 50 uM incubated for 30 mins prior to TNFalpha and LPS-induction measured after 30 mins by EMSA. It counts as cell-based. The gist of the method:
(§2)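 THP-1 cells (1.5 × 10⁶/mL) pretreated 30 min with compound, then stimulated 30 min with IFNγ (STAT1) or TNFα plus LPS (NF-κB). Nuclear extracts were analysed for DNA-binding by EMSA.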
(In EMSA bound probe runs differently from free probe, usually more slowly.)

Assay [3] has as its target Signal transducer and activator of transcription 3 (Homo sapiens) (UniProt P40763). Kind of assay: Inhibition of IL-6-stimulated STAT3 activation in human THP1 cells at 50 uM incubated for 30 mins prior to IL-6 stimulation measured after 15 mins by EMSA relative to control. It is filed as cell-based. The following applies: THP-1. The gist of the method:
as §1

The subject of assay [4] is THP-1. Kind of assay: Effect on total STAT3 level in IL-6-stimulated human THP1 cells at 50 uM incubated for 30 mins prior to IL-6 stimulation measured after 15 mins by Western blot analysis. It counts as functional, cell-based.
Assay [5] has as its target T1, Signal transducer and activator of transcription 1-alpha/beta (Homo sapiens) (UniProt P42224).
T1 sequence (whole entry): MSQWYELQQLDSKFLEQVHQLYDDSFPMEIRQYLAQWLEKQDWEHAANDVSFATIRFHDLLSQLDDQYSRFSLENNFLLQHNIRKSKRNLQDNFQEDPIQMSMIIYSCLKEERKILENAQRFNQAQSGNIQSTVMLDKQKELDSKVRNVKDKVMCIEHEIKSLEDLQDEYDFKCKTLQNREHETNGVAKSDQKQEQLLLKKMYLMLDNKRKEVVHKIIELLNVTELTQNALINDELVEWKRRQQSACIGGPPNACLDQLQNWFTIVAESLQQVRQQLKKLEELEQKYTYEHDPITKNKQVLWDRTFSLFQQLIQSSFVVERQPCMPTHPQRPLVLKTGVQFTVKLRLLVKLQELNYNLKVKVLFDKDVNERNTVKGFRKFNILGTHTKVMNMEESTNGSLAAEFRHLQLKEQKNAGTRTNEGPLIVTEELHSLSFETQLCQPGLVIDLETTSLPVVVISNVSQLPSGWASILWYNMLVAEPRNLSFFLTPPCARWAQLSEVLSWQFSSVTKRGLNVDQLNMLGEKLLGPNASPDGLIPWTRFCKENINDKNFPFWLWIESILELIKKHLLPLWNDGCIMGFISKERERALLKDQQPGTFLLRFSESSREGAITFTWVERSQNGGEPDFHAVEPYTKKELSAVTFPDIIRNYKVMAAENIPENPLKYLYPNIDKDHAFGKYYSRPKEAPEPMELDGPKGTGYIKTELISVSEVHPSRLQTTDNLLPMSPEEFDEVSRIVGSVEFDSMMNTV
As to the kind of experiment: Inhibition of IFNgamma-induced STAT1 activation in human THP1 cells at 50 uM incubated for 30 mins prior to IFNgamma induction measured after 30 mins by EMSA. It counts as cell-based. The following applies: THP-1. The gist of the method: as §2

For assay [6], the target named is Signal transducer and activator of transcription 3 (Homo sapiens) (UniProt P40763). Kind of assay: Inhibition of IL-6-induced cytosolic STAT3 phosphorylation at Tyr705 in human THP1 cells at 50 uM incubated for 30 mins prior to IL-6 induction measured after 15 mins by Western blot analysis. It is filed as cell-based. The settings on record: THP-1. A digest of the protocol: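 THP-1 cells (1.5 × 10⁶/mL) pretreated 30 min, then IL-6 20 ng/mL for 15 min. Cells were lysed at 4 °C in HEPES pH 7.4 NP-40 buffer with protease and phosphatase inhibitors. Lysate protein was run on 7.5% SDS-PAGE, blotted to PVDF and probed overnight at 4 °C with rabbit anti-phospho-Tyr705 STAT3.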
(A western blot detects proteins with antibodies after separation by electrophoresis.)

Sequence of Signal transducer and activator of transcription 3 (Homo sapiens) (P40763 whole entry): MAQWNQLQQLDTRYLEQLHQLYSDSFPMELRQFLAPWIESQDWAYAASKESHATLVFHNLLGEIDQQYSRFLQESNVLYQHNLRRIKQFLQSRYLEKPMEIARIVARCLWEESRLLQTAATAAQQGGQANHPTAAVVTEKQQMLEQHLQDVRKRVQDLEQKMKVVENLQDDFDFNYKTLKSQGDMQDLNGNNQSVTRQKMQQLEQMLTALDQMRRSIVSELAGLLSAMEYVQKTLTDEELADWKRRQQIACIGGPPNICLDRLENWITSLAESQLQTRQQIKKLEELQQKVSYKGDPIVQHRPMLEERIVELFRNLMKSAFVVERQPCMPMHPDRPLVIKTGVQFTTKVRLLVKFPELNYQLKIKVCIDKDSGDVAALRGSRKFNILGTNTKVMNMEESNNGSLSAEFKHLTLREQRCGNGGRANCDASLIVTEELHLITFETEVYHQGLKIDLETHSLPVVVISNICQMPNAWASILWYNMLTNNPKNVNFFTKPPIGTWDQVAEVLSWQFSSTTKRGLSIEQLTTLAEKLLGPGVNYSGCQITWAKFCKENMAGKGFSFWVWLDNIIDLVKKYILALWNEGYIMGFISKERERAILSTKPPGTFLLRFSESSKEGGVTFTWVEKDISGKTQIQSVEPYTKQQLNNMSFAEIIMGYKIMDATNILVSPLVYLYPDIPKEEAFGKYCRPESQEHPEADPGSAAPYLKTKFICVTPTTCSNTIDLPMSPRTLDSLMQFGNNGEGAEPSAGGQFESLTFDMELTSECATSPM

Consider `COC(=O)c1cc(OCCCCCn2c3ccccc3c3c(O)cccc32)cc(C(=O)OC)c1`, for which the inhibition in assay [1] turned out to be 20%. Take `COC(=O)c1cc(OCCCCCCn2c3ccccc3c3ccc(O)cc32)cc(C(=O)OC)c1`: the inhibition in assay [1] worked out at 1%.

In turn, `COC(=O)c1ccccc1OCCCCCCCn1c2ccc(OC)cc2c2c(C)ccc(C)c21` showed an inhibition in assay [1] of 6%. As for `COC(=O)c1cc(OCCCCCCCn2c3ccc(OC)cc3c3c(C)ccc(C)c32)cc(C(=O)OC)c1`, the inhibition result (with THP-1 [2]; in assay [5]) was “inactive” in each case. The compound also gave an inhibition in assay [3] of 90%. In addition, the result in the assay with THP-1 [4] was inactive. The inhibition result in assay [6] was “Active”. `COC(=O)c1cc(OCCCCCCn2c3ccccc3c3c(O)cccc32)cc(C(=O)OC)c1` came in with an inhibition in assay [1] of 5%. In the case of `COC(=O)c1cc(OCCCCCCn2c3ccc(OC)cc3c3c(C)ccc(C)c32)cc(C(=O)OC)c1`, the inhibition result (with THP-1 [2]; in assay [5]) was “inactive” each time. Moreover, the inhibition in assay [3] was 95%. Besides, the outcome with THP-1 [4] was inactive. Besides, the inhibition result in assay [6] is “Active”. In turn, `COC(=O)c1ccccc1OCCCCCn1c2ccc(OC)cc2c2c(C)ccc(C)c21` gave an inhibition in assay [1] of 3%. As to `COC(=O)c1cc(OCCCCCn2c3ccc(OC)cc3c3c(C)ccc(C)c32)cc(C(=O)OC)c1`, the inhibition entry (in the assay on THP-1 [2]; in assay [5]) was “inactive” throughout. This compound also registered an inhibition in assay [3] of 50%. The result in the assay on THP-1 [4] was inactive. In assay [6], the inhibition result was “Active”.

For the compound `COC(=O)c1ccccc1OCCCCCCn1c2ccccc2c2ccc(O)cc21`, in assay [1], the inhibition is 1%. Regarding `COC(=O)c1ccccc1OCCCCCCn1c2ccccc2c2c(O)cccc21`, in assay [1], the inhibition amounted to 3%. Compound `COC(=O)c1cc(OCCCCCn2c3ccccc3c3ccc(O)cc32)cc(C(=O)OC)c1` gave an inhibition in assay [1] of 1%.

`COC(=O)c1cc(OCCCCCCCn2c3ccccc3c3ccc(O)cc32)cc(C(=O)OC)c1` returned an inhibition in assay [1] of 5%. As for `COC(=O)c1ccccc1OCCCCCCn1c2ccc(OC)cc2c2c(C)ccc(C)c21`, the inhibition in assay [1] turned out to be 1%.

With `COC(=O)c1cc(OCCCCCCCn2c3ccccc3c3c(O)cccc32)cc(C(=O)OC)c1`, the inhibition in assay [1] amounted to 6%.

As usually defined, the inhibition is the relative decrease from the control value, in per cent.

The values above are taken from ChEMBL document CHEMBL2412953, “Synthesis and biological evaluation of new N-alkylcarbazole derivatives as STAT3 inhibitors: preliminary study” (Eur J Med Chem, 2013).
